The MIC is the smallest concentration in the dilution series that meets the test's criterion for growth inhibition. A low value points to greater potency. One may read the IC50 as the concentration that gives 50% inhibition.

≈ marks a conversion by molar mass, not a printed value. Calls of active or inactive are those of the source. Where only a bound is given, the exact number is not on record here.

Here are results for 21 compounds from ChEMBL document CHEMBL3826950, “Design and development of new class of Mycobacterium tuberculosisl-alanine dehydrogenase inhibitors” (Bioorg Med Chem, 2016).

The test system of series [1] is Mycobacterium tuberculosis. Put plainly: Antibacterial activity against actively replicative Mycobacterium tuberculosis H37Rv measured after 7 days by MABA assay. Conditions: 168 h. It counts as functional. In a few lines:
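Serial two-fold dilutions in 7H9-S were tested against replicating M. tuberculosis H37Rv (ATCC 27294) at 37 °C for 7 days. Alamar blue was then added and plates were incubated overnight. MIC was the lowest concentration that prevented the blue-to-pink colour change.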

Series [2] is described as follows: Inhibition of Mycobacterium tuberculosis L-AlaDH assessed as NADH production by spectrophotometric method. In a few lines: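 Oxidative deamination of L-alanine to pyruvate was followed by NADH absorbance at 340 nm at 37 °C. Background was read from reaction mix without enzyme. Compounds were tested across a 25 to 0.5 range to derive IC50.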
Series [3] is described as follows: Cytotoxicity against mouse RAW264.7 cells assessed as reduction in cell viability at 25 uM measured after 48 hrs by MTT assay. It counts as cell-based. As to conditions: read-out: INH. A digest of the protocol:
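RAW 264.7 cells were grown in RPMI with 10% FBS and penicillin/streptomycin, seeded at about 5000 cells/well on poly-L-lysine, and held 24 h at 37 °C in 5% CO2. Compound exposure lasted 48 h. MTT (0.5 mg/ml) was added for 3 h and formazan was read at 595 nm.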

Series [4] has as its system Mycobacterium tuberculosis. Kind of series: Antibacterial activity against nutrient-starved dormant Mycobacterium tuberculosis H37Rv assessed in log reduction in bacterial count at 10 ug/ml measured after 7 days by MPN assay relative to control. It counts as functional. In a few lines:
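H37Rv was grown in 7H9/OADC, washed, and starved in PBS in sealed bottles at 37 °C for 6 weeks. The starved culture was treated for 7 days at 37 °C, then diluted 10-fold to 10^-6 in 7H9/OADC and plated in triplicate. After 28 days at 37 °C, wells with growth were scored and MPN was calculated (n = 3).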

`Cc1cccc(NC(=O)C2CC(C(=O)Nc3cccc(C)n3)N2NC(=O)c2ccncc2)n1` (centres undefined): the MIC in series [1] stood at 3.51 µM (≈ 1.56 µg/mL). For the same compound, the concentration for half-maximal inhibition (IC50) in series [2] amounted to 14.6 µM. Also, the cytotoxicity at 48 h, 25 µM in series [3] stood at 3.89%.

For `Cc1ccc2[nH]c(/C(C#N)=C/c3ccc(-c4cc(C(=O)O)cc(C(=O)O)c4)o3)nc2c1`, in series [2], the IC50 came to 15.6 µM.

In series [1], `O=C(NN1C(C(=O)NCCc2ccccc2)CC1C(=O)NCCc1ccccc1)c1ccncc1` (centres undefined) returned an MIC of 26.5 µM (≈ 12.5 µg/mL). Further, the IC50 in series [2] stood at 4.75 µM. The cytotoxicity at 48 h, 25 µM in series [3] was 42.3%.

For the compound `COc1ccc(Nc2nc(Nc3ccc4c(=O)[nH][nH]c(=O)c4c3)c3cccnc3n2)cc1`, the half-maximal inhibitory concentration (IC50) in series [2] came to 23.3 µM.

On to `NNC(=O)c1ccncc1` [ISONIAZID], for which the minimal inhibitory concentration (MIC) in series [1] came to 0.72 µM (≈ 0.0987 µg/mL). The “Log reduction in bacterial count” value in series [4] is on record as 1.5.

Regarding `O=C(NN1C(C(=O)Nc2nc3ccccc3s2)CC1C(=O)Nc1nc2ccccc2s1)c1ccncc1` (centres undefined), the MIC in series [1] was 11.8 µM (≈ 6.25 µg/mL). Further, in series [4], the “Log reduction in bacterial count” value is on record as 2. Also, in series [2], the IC50 amounted to 3.83 µM. The cytotoxicity at 48 h, 25 µM in series [3] was determined as 34.7%.

For `COc1ccc(C(=O)Nc2ccccc2)cc1Nc1nc(Nc2ccccn2)nc2ncccc12`, the half-maximal inhibitory concentration (IC50) in series [2] stood at 22.1 µM.

Regarding `O=C(NN1C(C(=O)Nc2ccc(Br)cc2)CC1C(=O)Nc1ccc(Br)cc1)c1ccncc1` (centres undefined), in series [1], the minimal inhibitory concentration (MIC) stood at 2.72 µM (≈ 1.56 µg/mL). For the same compound, the outcome in series [4] was inactive. Besides, the IC50 in series [2] is above 25 µM. Moreover, the cytotoxicity at 48 h, 25 µM in series [3] turned out to be 19.7%.

As to `O=C(NN1C(C(=O)Nc2ccccn2)CC1C(=O)Nc1ccccn1)c1ccncc1` (centres undefined), the MIC in series [1] was 3.74 µM (≈ 1.56 µg/mL). For the same compound, the IC50 in series [2] stood at 9.47 µM. Moreover, the cytotoxicity at 48 h, 25 µM in series [3] was found to be 7.68%.

Consider `Cc1ccc(NC(=O)C2CC(C(=O)Nc3ccc(C)cc3C)N2NC(=O)c2ccncc2)c(C)c1` (centres undefined), for which the MIC in series [1] was 13.3 µM (≈ 6.26 µg/mL). Moreover, the IC50 in series [2] was 4.38 µM. For the same compound, the cytotoxicity at 48 h, 25 µM in series [3] came to 19.3%.

As for `CO[C@H]1/C=C/O[C@@]2(C)Oc3c(C)c(O)c4c(O)c(c(/C=N/N5CCN(C)CC5)c(O)c4c3C2=O)NC(=O)/C(C)=C\C=C\[C@H](C)[C@H](O)[C@@H](C)[C@@H](O)[C@@H](C)[C@H](OC(C)=O)[C@@H]1C` [RIFAMPIN], inhibition of growth in series [1] (MIC) required 0.15 µM (≈ 0.123 µg/mL). In series [4], the “Log reduction in bacterial count” value was determined as 2.2.

`O=C(NN1C(C(=O)NCc2ccccc2)CC1C(=O)NCc1ccccc1)c1ccncc1` (centres undefined) displayed a minimum inhibitory concentration (MIC) in series [1] of 28.2 µM (≈ 12.5 µg/mL). Moreover, the IC50 in series [2] was 10.2 µM. Further, the cytotoxicity at 48 h, 25 µM in series [3] stood at 49.3%.

Compound `COc1ccc(NC(=O)C2CC(C(=O)Nc3ccc(OC)cc3OC)N2NC(=O)c2ccncc2)c(OC)c1` (centres undefined) gave a minimum inhibitory concentration (MIC) in series [1] of 46.7 µM (≈ 25 µg/mL). For the same compound, the concentration for half-maximal inhibition (IC50) in series [2] worked out at 11.7 µM. In addition, the cytotoxicity at 48 h, 25 µM in series [3] worked out at 48.9%.

Consider `COc1c(N2C[C@@H]3CCCN[C@@H]3C2)c(F)cc2c(=O)c(C(=O)O)cn(C3CC3)c12` [MOXIFLOXACIN], for which, in series [1], the lowest concentration to inhibit growth (MIC) was 1.24 µM (≈ 0.498 µg/mL). The “Log reduction in bacterial count” value in series [4] was found to be 2.8.

`O=C(NN1C(C(=O)Nc2ccc(Cl)c(Cl)c2)CC1C(=O)Nc1ccc(Cl)c(Cl)c1)c1ccncc1` (centres undefined) gave an MIC in series [1] of 1.41 µM (≈ 0.78 µg/mL). Further, the IC50 in series [2] was 13.7 µM. Moreover, in series [3], the cytotoxicity at 48 h, 25 µM was found to be 49.5%.

The compound `O=C(NN1C(C(=O)Nc2ccccc2)CC1C(=O)Nc1ccccc1)c1ccncc1` (centres undefined) gave an MIC in series [1] of 15.1 µM (≈ 6.26 µg/mL). Further, the “Log reduction in bacterial count” value in series [4] was found to be 1.6. The half-maximal inhibitory concentration (IC50) in series [2] came to 9.22 µM. In series [3], the cytotoxicity at 48 h, 25 µM worked out at 19.8%.

As for `O=C(NN1C(C(=O)Nc2nc3ccccc3s2)CC1C(=O)Nc1nc2ccccc2s1)c1ccccc1` (centres undefined), the minimum inhibitory concentration (MIC) in series [1] was found to be 5.93 µM (≈ 3.13 µg/mL). In addition, the result in series [4] was inactive. The IC50 in series [2] was above 25 µM. The cytotoxicity at 48 h, 25 µM in series [3] amounted to 12.3%.

With `O=C(NN1C(C(=O)Nc2ccc(Cl)cc2)CC1C(=O)Nc1ccc(Cl)cc1)c1ccncc1` (centres undefined), the MIC in series [1] turned out to be 51.6 µM (≈ 25 µg/mL). Also, the concentration for half-maximal inhibition (IC50) in series [2] came out at 5.56 µM. The cytotoxicity at 48 h, 25 µM in series [3] was determined as 32.9%.

With `Cc1cccc(/C=N/NC2=Nc3[nH]c4ccc(C)cc4c3NN2)c1`, in series [2], the 50% inhibitory concentration (IC50) was 18.2 µM.

The compound `CC[C@@H](CO)NCCN[C@@H](CC)CO` [ETHAMBUTOL] yielded an MIC in series [1] of 7.64 µM (≈ 1.56 µg/mL).

Compound `Cc1cccc(C)c1NC(=O)C1CC(C(=O)Nc2c(C)cccc2C)N1NC(=O)c1ccncc1` (centres undefined) returned an MIC in series [1] of 3.31 µM (≈ 1.56 µg/mL). Also, the IC50 in series [2] amounted to 9.69 µM. The cytotoxicity at 48 h, 25 µM in series [3] stood at 26.6%.
